Screening data as filed in PubChem BioAssay.
STAT3 inh-1 – IL-6 driven STAT3 reporter inhibitors, primary screen, U3A cells, luciferase, luminescence, MLSCN library; hit rate 0.89% among 190,000; AID 862, 2007; IL-6 STAT3-luciferase reporter; host cell line lacks STAT1; inhibition, % at 5.5 µM;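 active means inhibition above the mean inhibition across all screened compounds plus 3 SD, cut at about 44% in these data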
HSP90 inh – HSP90 inhibitors, primary screen, cell lysate, luminescence. Rabbit reticulocyte lysate, luciferase refolding luminescence, 3 h. hit rate 0.91% among 290,000. inhibition, % at 5.6 µM. AID 1789, 2009. Heat shock protein HSP 90 (rabbit reticulocyte lysate; luciferase refolding);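 active means inhibition above the screen-wide mean plus 3 SD, computed separately per campaign, cut at about 16% in these data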;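 further: inhibitors lower the luminescence because luciferase stays unfolded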
STAT3 activator – IL-6 driven STAT3 reporter potentiators, primary screen, U3A cells, luciferase, luminescence, MLSCN library. IL-6 STAT3-luciferase reporter; 100% = signal with IL-6 EC80 alone. activation (% of control), % at 5.6 µM. hit rate 0.91% among 190,000. AID 871, 2007;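 active means activation above the screen-wide mean of compound activation plus 3 SD, cut at about 130% in these data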
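system = STAT3-luciferase reporter U3A cells | reagent = IL-6 stimulus at 33 ng/mL final | timing = 1 h compound pre-exposure, 6 h IL-6 stimulation, 37 °C | measured by = luminescence | evaluation = % activation versus median of IL-6-stimulated wells | control set = IL-6-only wells as 100% reference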
STAT1 inh – STAT1 signaling inhibitors, primary screen, cell-based, HTS, luciferase reporter; NIH 3T3 STAT1-luciferase reporter, IFN-gamma, luminescence; inhibition, % at 5.5 µM; hit rate 0.35% among 200,000; AID 920, 2007;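 active means inhibition above a set limit, the mean inhibition across all tested compounds plus 3 SD, cut at about 34% in these data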
STAT3 inh-2 – STAT3 reporter inhibitors, retest of hits, confirmation, U3A cells, luciferase, luminescence. hit rate 45% among 1,200. inhibition, % at 5.7 µM. IL-6 STAT3 luciferase reporter; cell line lacks STAT1. shares compounds with STAT3 inh-1. AID 1265, 2008;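 active means inhibition above the hit cutoff computed for the primary STAT3 screen, cut at about 44% in these data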
NFkB inh 2 – NF-kB reporter inhibitors in human cells, confirmation, counter-screen for STAT3 inhibitor project, cell-based, HEK293T, luciferase, TNF-alpha stimulus | shares compounds with STAT3 inh-1 | TNF-alpha induced | hit rate 36% among 1,200 | inhibition, % at 5.7 µM;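 active means inhibition above the mean of solvent-only control wells plus 3 SD, cutoff set per campaign, cut at about 13% in these data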
STAT1 inh 2 – STAT1 reporter inhibitors, IFN-gamma induced, confirmation, counter-screen for STAT3 inhibitor project, cell-based, NIH 3T3, luciferase luminescence; inhibition, % at 5.7 µM; shares compounds with STAT3 inh-1; AID 1317, 2008; NIH 3T3 STAT1-luciferase reporter; hit rate 27% among 1,200;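 active means inhibition above the mean plus 3 SD of solvent-only control wells, limit set per screening run, cut at about 16% in these data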
Numbers stand for hits. Rows were chosen to be rich in hits. Some 2% of all compounds tested hit in one or more screens of this group.

`CCc1nn(C(CC)C(=O)NCCc2ccc(OC)cc2OC)c(=O)c2cc3occc3n12` (configuration not stated) gave HSP90 inh inactive.
For CC(C)COc1ccc(-c2nnc(-c3ccco3)o2)cc1 the results were STAT3 inh-1 63, HSP90 inh inactive, STAT3 activator inactive, STAT1 inh inactive, STAT3 inh-2 inactive, NFkB inh 2 inactive and STAT1 inh 2 inactive.
Screening COc1ccccc1NC(=O)Cc1nn(C)c(=O)c2ccccc12 returned STAT3 inh-1 54, HSP90 inh inactive, STAT3 activator inactive, STAT1 inh inactive, STAT3 inh-2 54, NFkB inh 2 13 and STAT1 inh 2 18.
CCCCOCCCN1CC(=O)N2[C@@H](Cc3c([nH]c4ccccc34)C2(C)C)C1=O was read as HSP90 inh inactive.
`O=C(Nc1cc(S(=O)(=O)N2CCCCC2)ccc1Cl)c1ccccc1NS(=O)(=O)c1ccc(F)cc1` gave STAT3 inh-1 51, HSP90 inh inactive, STAT3 activator inactive, STAT1 inh inactive, STAT3 inh-2 inactive, NFkB inh 2 18 and STAT1 inh 2 29.
`CC(C)OCCCNc1ncnc2c1[nH]c1ccccc12` gave STAT3 inh-1 66, HSP90 inh inactive, STAT3 activator inactive, STAT1 inh inactive, STAT3 inh-2 62, NFkB inh 2 18 and STAT1 inh 2 32.
Screening CCCC(=Nc1ccccc1OC)C1=C(O)CC(c2ccccc2)CC1=O (configuration not stated) returned STAT3 inh-1 inactive, HSP90 inh inactive, STAT3 activator inactive and STAT1 inh inactive.
For COc1cc(NC(=O)c2ccc([N+](=O)[O-])o2)ccc1NC(=O)c1cccs1 the results were STAT3 inh-1 44, HSP90 inh inactive, STAT3 activator inactive, STAT1 inh inactive, STAT3 inh-2 inactive, NFkB inh 2 inactive and STAT1 inh 2 inactive.
COc1ccc2nc(NC(=S)N(C)C)sc2c1 was read as STAT3 inh-1 44, HSP90 inh inactive, STAT3 activator inactive, STAT1 inh inactive, STAT3 inh-2 inactive, NFkB inh 2 inactive and STAT1 inh 2 inactive.
For Nc1c(C(=O)NC2CCCCC2)nsc1C(=O)OCC(=O)NC1CCCCC1 the results were STAT3 inh-1 51, HSP90 inh inactive, STAT3 activator inactive, STAT1 inh inactive, STAT3 inh-2 54, NFkB inh 2 inactive and STAT1 inh 2 inactive.
For O=C(Nc1ccc(-c2nc3ccccc3o2)cc1)c1ccc(N2C(=O)C3C4C=CC(C4)C3C2=O)cc1 (configuration not stated) the results were STAT3 inh-1 74.4, HSP90 inh inactive, STAT3 activator inactive, STAT1 inh inactive, STAT3 inh-2 67.9, NFkB inh 2 17.4 and STAT1 inh 2 inactive.
Cc1nc(NC(C)c2ccccc2)c2oc3ccccc3c2n1 (configuration not stated) was read as STAT3 inh-1 46, HSP90 inh inactive, STAT3 activator inactive, STAT1 inh inactive, STAT3 inh-2 inactive, NFkB inh 2 inactive and STAT1 inh 2 inactive.
Screening COc1ccc(Nc2oc(COc3ccc(Cl)cc3)nc2C#N)cc1 returned STAT3 inh-1 47, HSP90 inh inactive, STAT3 activator inactive, STAT1 inh inactive, STAT3 inh-2 inactive, NFkB inh 2 inactive and STAT1 inh 2 inactive.
Screening O=C(Nc1ccc2oc(-c3ccccc3)nc2c1)c1ccncc1 returned STAT3 inh-1 46.3, HSP90 inh inactive, STAT3 activator inactive, STAT1 inh inactive, STAT3 inh-2 inactive, NFkB inh 2 inactive and STAT1 inh 2 inactive.
`COC(=O)c1ccc(NC(=O)c2ccc[n+]([O-])c2)cc1` gave HSP90 inh inactive.
Screening COc1ccc2[nH]cc(CCNC(=O)Cc3ccc(Cl)cc3)c2c1 returned HSP90 inh inactive.
Cn1nc(CC(=O)Nc2ccc(N3CCN(C(=O)OC(C)(C)C)CC3)cc2)c2ccccc2c1=O was read as STAT3 inh-1 80, HSP90 inh inactive, STAT3 activator inactive, STAT1 inh inactive, STAT3 inh-2 83, NFkB inh 2 32 and STAT1 inh 2 22.
For COc1cc(OC)cc(C(=O)Nc2ccc(-c3nc4ccccc4o3)cc2)c1 the results were STAT3 inh-1 46.3, HSP90 inh inactive, STAT3 activator inactive, STAT1 inh inactive, STAT3 inh-2 44.5, NFkB inh 2 inactive and STAT1 inh 2 inactive.
